In ChEMBL document CHEMBL2021883, “Amino acid, dipeptide and pseudodipeptide conjugates of ring-substituted 8-aminoquinolines: synthesis and evaluation of anti-infective, β-haematin inhibition and cytotoxic activities” (Eur J Med Chem, 2012):
Values after ≈ are worked out from the molar mass of the structure shown. Active and inactive are the calls of the source. Unless noted, the rule behind the calls is not given here.

How the values were obtained:
Candida albicans [1] = assay: Antifungal activity against Candida albicans; type: functional, organism-based
Outline: (§1)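 Yeasts and A. fumigatus were tested by broth microdilution following the NCCLS antifungal standards. The highest test concentration was 20.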

Nakaseomyces glabratus = assay: Antifungal activity against Candida glabrata; type: functional, organism-based; outline: as §1
Leishmania donovani = assay: Antileishmanial activity against Leishmania donovani promastigote by Alamar Blue assay; type: functional, organism-based
Cryptococcus neoformans = assay: Antifungal activity against Cryptococcus neoformans; type: functional, organism-based; outline: as §1
[2] = Inhibition of beta-hematin formation; type: functional
Plasmodium falciparum [3] = assay: Antimalarial activity against chloroquine-sensitive Plasmodium falciparum D6 assessed as plasmodial LDH activity; type: functional, organism-based
[4] = tested on: Mycobacterium intracellulare; assay: Antimicrobial activity against Mycobacterium intracellulare ATCC 23068 by Franzblau method; type: functional, organism-based
Pseudomonas aeruginosa = assay: Antimicrobial activity against Pseudomonas aeruginosa ATCC 27853 by CLSI method; type: functional, organism-based
Outline: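 Antibacterial testing used CLSI/NCCLS broth dilution for aerobically growing bacteria, with 20 as the highest test concentration.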

[5] = Selectivity index, ratio of IC50 for african green monkey Vero cells to IC50 for chloroquine-resistant Plasmodium falciparum W2; type: toxicity, cell-based; conditions: Vero cells versus Plasmodium falciparum W2, read-out: Ratio IC50
Escherichia coli = assay: Antimicrobial activity against Escherichia coli ATCC 35218 by CLSI method; type: functional, organism-based
Staphylococcus aureus [6] = assay: Antimicrobial activity against Staphylococcus aureus ATCC 29213 by CLSI method; type: functional, organism-based
[7] = Selectivity index, ratio of IC50 for african green monkey Vero cells to IC50 for chloroquine-sensitive Plasmodium falciparum D6; type: toxicity, cell-based; conditions: Vero cells versus Plasmodium falciparum D6, read-out: Ratio IC50
Staphylococcus aureus [8] = assay: Antimicrobial activity against methicillin-resistant Staphylococcus aureus ATCC 43300 by CLSI method; type: functional, organism-based
Vero = assay: Cytotoxicity against african green monkey Vero cells upto 23.8 […] by neutral dye assay; type: cell-based, Chlorocebus sabaeus
Outline: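 Vero monkey kidney cells were exposed to compound up to a highest concentration of 23.8, with viability read by neutral red uptake.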

Plasmodium falciparum [9] = assay: Antimalarial activity against chloroquine-resistant Plasmodium falciparum W2 assessed as plasmodial LDH activity; type: functional, organism-based
Aspergillus fumigatus = assay: Antifungal activity against Aspergillus fumigatus; type: functional, organism-based; outline: as §1
Candida albicans [10] = assay: Antifungal activity against Candida albicans at 20 ug/ml; type: functional, organism-based
Outline: (§2)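 Broth dilution antifungal testing followed the NCCLS reference method for yeasts, with 20 as the highest test concentration. MIC was the lowest concentration with no detectable growth. MFC was the lowest concentration killing the organism.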

Candida albicans [11] = assay: Fungicidal activity against Candida albicans at 20 ug/ml; type: functional, organism-based; outline: as §2
Plasmodium berghei = assay: Antimalarial activity against Plasmodium berghei blood-schizont in mouse malaria model assessed as elimination of parasitemia at 100 mg/kg, po for 4 days for 4 days measured after 7 days; type: functional, organism-based; parameters: dose 100 mg/kg
Outline: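 P. berghei-infected mice, 6 per group, received compound orally once daily for 4 days at 10, 25, 50 or 100 mg/kg/day. "Active" meant all treated animals were parasitaemia-negative up to D+7. "Curative" meant complete parasite elimination with survival to D+60. Outcomes were recorded as cured/total.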

[12] = Plasmodium falciparum, D6, read-out: IC50
[13] = Plasmodium falciparum, W2, read-out: IC50
[14] = Leishmania donovani, read-out: IC50

SMILES	IC90 (Leishmania donovani; Leishmania donovani)	MFC (Cryptococcus neoformans)	IC50 [2]	IC50 (Plasmodium falciparum [3]; [12])	Activity [4]	Activity (Pseudomonas aeruginosa)	selectivity ratio [5]	Activity (Escherichia coli)	Activity (Staphylococcus aureus [6])	selectivity ratio [7]	Activity (Staphylococcus aureus [8])	IC50 (Vero)	IC50 (Leishmania donovani)	IC90 (Leishmania donovani)	IC50 (Plasmodium falciparum [9]; [13])	Activity (Aspergillus fumigatus)	Activity (Candida albicans [10])	Activity (Candida albicans [11])	IC50 (Cryptococcus neoformans)	MIC (Cryptococcus neoformans)	also measured
C[C@@H]1[C@H](O)[C@@H](C)/C=C/C=C/C=C/C=C/C=C/C=C/C=C/[C@H](O[C@@H]2O[C@H](C)[C@@H](O)[C@H](N)[C@@H]2O)C[C@@H]2O[C@](O)(C[C@@H](O)C[C@@H](O)[C@H](O)CC[C@@H](O)C[C@@H](O)CC(=O)O[C@H]1C)C[C@H](O)[C@H]2C(=O)O [AMPHOTERICIN B]	0.35 µg/mL (≈ 0.379 µM)	1.5 µg/mL (≈ 1.62 µM)	–	–	–	–	–	–	–	–	–	–	–	–	–	–	–	–	–	–	MIC (Candida albicans [1]): 0.63 µg/mL (≈ 0.682 µM); MFC (Nakaseomyces glabratus): 0.625 µg/mL (≈ 0.676 µM); MIC (Nakaseomyces glabratus): 0.31 µg/mL (≈ 0.335 µM)
COc1cc(NC(C)CCCNC(=O)NCCC[C@@H](N)C(=O)O)c2nc(C(C)(C)C)ccc2c1 (some centres undefined)	–	–	250 µM	4.2 µg/mL (≈ 8.87 µM)	inactive	inactive	5	inactive	inactive	> 5.5	inactive	Non-toxic	Not Active	inactive	4.76 µg/mL (≈ 10.1 µM)	–	–	–	–	–	–
COc1cc(NC(C)CCCNC(=O)C[C@H](NC(=O)[C@@H](N)CCCNC(=N)N)C(=O)O)c2ncccc2c1 (some centres undefined)	–	–	120 µM	3 µg/mL (≈ 5.65 µM)	inactive	inactive	> 8.2	inactive	inactive	> 7.9	inactive	Non-toxic	Not Active	inactive	2.9 µg/mL (≈ 5.47 µM)	–	–	–	–	–	–
COc1cc(NC(C)CCCNC(=O)[C@H](CCCNC(=N)N)NC(=O)[C@@H](N)CCCNC(=N)N)c2ncccc2c1 (some centres undefined)	–	10 µg/mL (≈ 17.5 µM)	81 µM	–	inactive	inactive	> 5	inactive	inactive	–	inactive	Non-toxic	Not Active	inactive	4.76 µg/mL (≈ 8.33 µM)	inactive	inactive	inactive	4.5 µg/mL (≈ 7.87 µM)	10 µg/mL (≈ 17.5 µM)	IC50 (Plasmodium falciparum [3]): Not Active
COc1cc(NC(C)CCCNC(=O)[C@H](CCCCN)NC(=O)[C@@H](N)CCCCN)c2nc(C(C)(C)C)ccc2c1 (some centres undefined)	39 µg/mL (≈ 68.2 µM)	5 µg/mL (≈ 8.74 µM)	73 µM	0.63 µg/mL (≈ 1.1 µM)	inactive	inactive	> 59.5	inactive	inactive	> 37.7	inactive	Non-toxic	–	–	0.4 µg/mL (≈ 0.7 µM)	inactive	inactive	inactive	3.5 µg/mL (≈ 6.12 µM)	5 µg/mL (≈ 8.74 µM)	Activity (Plasmodium berghei): Active; IC50 (Leishmania donovani; [14]): 19 µg/mL (≈ 33.2 µM)
COc1cc(NC(C)CCCNC(=O)[C@@H](CCCNC(=N)N)NC(=O)[C@H](N)CCCNC(=N)N)c2ncccc2c1 (some centres undefined)	36 µg/mL (≈ 63 µM)	10 µg/mL (≈ 17.5 µM)	32 µM	1.3 µg/mL (≈ 2.27 µM)	inactive	inactive	> 14	inactive	inactive	> 18.3	inactive	Non-toxic	–	–	1.7 µg/mL (≈ 2.97 µM)	inactive	inactive	inactive	7 µg/mL (≈ 12.2 µM)	10 µg/mL (≈ 17.5 µM)	IC50 (Leishmania donovani; [14]): 17 µg/mL (≈ 29.7 µM)
COc1cc(NC(C)CCCNC(=O)[C@H](CCCN)NC(=O)[C@@H](N)CCCN)c2ncccc2c1 (some centres undefined)	20 µg/mL (≈ 41 µM)	20 µg/mL (≈ 41 µM)	> 1000 µM	–	inactive	inactive	–	inactive	inactive	–	inactive	Non-toxic	–	–	–	inactive	inactive	inactive	5.5 µg/mL (≈ 11.3 µM)	10 µg/mL (≈ 20.5 µM)	IC50 (Plasmodium falciparum [3]): Not Active; Activity (Plasmodium berghei): Active; IC50 (Leishmania donovani; [14]): 4 µg/mL (≈ 8.2 µM); IC50 (Plasmodium falciparum [9]): Not Active
COc1cc(NC(C)CCCNC(=O)C[C@H](NC(=O)[C@@H](N)CCCN)C(=O)O)c2nc(C(C)(C)C)ccc2c1 (some centres undefined)	36 µg/mL (≈ 66.1 µM)	20 µg/mL (≈ 36.7 µM)	40 µM	2.7 µg/mL (≈ 4.96 µM)	inactive	inactive	> 7.9	inactive	inactive	> 8.8	inactive	Non-toxic	–	–	3 µg/mL (≈ 5.51 µM)	inactive	–	–	4 µg/mL (≈ 7.34 µM)	20 µg/mL (≈ 36.7 µM)	IC50 (Candida albicans [1]): 15 µg/mL (≈ 27.5 µM); MFC (Candida albicans [1]): 20 µg/mL (≈ 36.7 µM); MIC (Candida albicans [1]): 20 µg/mL (≈ 36.7 µM); IC50 (Leishmania donovani; [14]): 20 µg/mL (≈ 36.7 µM)
COc1cc(NC(C)CCCNC(=O)C[C@@H](NC(=O)[C@H](N)CCCNC(=N)N)C(=O)O)c2ncccc2c1 (some centres undefined)	33 µg/mL (≈ 62.2 µM)	–	210 µM	3.2 µg/mL (≈ 6.03 µM)	inactive	inactive	> 5.6	inactive	inactive	> 7.4	inactive	Non-toxic	–	–	4.2 µg/mL (≈ 7.92 µM)	–	–	–	–	–	IC50 (Leishmania donovani; [14]): 20.1 µg/mL (≈ 37.9 µM)
COc1cc(NC(C)CCCNC(=O)C[C@@H](NC(=O)[C@H](N)CCCNC(=N)N)C(=O)O)c2nc(C(C)(C)C)ccc2c1 (some centres undefined)	–	–	127 µM	1.8 µg/mL (≈ 3.07 µM)	inactive	inactive	> 9.1	inactive	inactive	> 13.2	inactive	Non-toxic	Not Active	inactive	2.6 µg/mL (≈ 4.43 µM)	–	–	–	–	–	Activity (Plasmodium berghei): Active
COc1cc(NC(C)CCCNC(=O)CC[C@H](NC(=O)[C@@H](N)CCCNC(=N)N)C(=O)O)c2ncccc2c1 (some centres undefined)	–	–	–	1.8 µg/mL (≈ 3.3 µM)	inactive	inactive	> 13.2	inactive	inactive	> 13.2	inactive	Non-toxic	Not Active	inactive	1.8 µg/mL (≈ 3.3 µM)	–	–	–	–	–	–
COc1cc(NC(C)CCCNC(=O)C[C@@H](NC(=O)[C@H](N)CCCCN)C(=O)O)c2ncccc2c1 (some centres undefined)	–	10 µg/mL (≈ 19.9 µM)	160 µM	2.4 µg/mL (≈ 4.78 µM)	inactive	inactive	> 7.4	inactive	inactive	> 9.9	inactive	Non-toxic	Not Active	inactive	3.2 µg/mL (≈ 6.37 µM)	inactive	inactive	inactive	4.5 µg/mL (≈ 8.95 µM)	10 µg/mL (≈ 19.9 µM)	–
